Assay outcomes as filed in PubChem.
This is a sample that favours compounds with a hit; in the whole collection about 0.9% have one here.
DDE Tn6 FP inh = disrupts Tn6 cyclic peptide binding to fibrin D-Dimer-E complex | AID 720509 | P02675 | 370,000 compounds, 0.21% hits | Fibrin DD(E) TRITC-Tn6 fluorescence polarization displacement | inhibition, % at 8.3 µM;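 active means inhibition above a per-campaign cutoff: mean of compounds within control limits plus 3 SD, cut at about 15% in these data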
Target sequence (P02675 whole entry, looked up): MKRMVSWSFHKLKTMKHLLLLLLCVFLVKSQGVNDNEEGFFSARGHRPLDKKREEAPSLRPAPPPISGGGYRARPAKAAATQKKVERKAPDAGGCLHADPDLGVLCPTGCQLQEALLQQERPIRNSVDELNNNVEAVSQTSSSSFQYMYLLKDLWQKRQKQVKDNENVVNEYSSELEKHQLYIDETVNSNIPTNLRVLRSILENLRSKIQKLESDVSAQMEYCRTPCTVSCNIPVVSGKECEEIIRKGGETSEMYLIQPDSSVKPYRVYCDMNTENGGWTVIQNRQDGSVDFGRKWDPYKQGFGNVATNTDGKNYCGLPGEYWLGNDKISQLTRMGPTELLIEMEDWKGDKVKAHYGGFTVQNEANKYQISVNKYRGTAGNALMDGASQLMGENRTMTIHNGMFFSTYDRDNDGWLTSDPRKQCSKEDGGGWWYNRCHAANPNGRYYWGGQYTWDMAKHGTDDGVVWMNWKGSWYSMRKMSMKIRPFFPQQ
DAGLB inhibitor = blocks human DAGLB lipase activity; Q8NCG7; 340,000 compounds, 0.059% hits; inhibition, % at 5.17 µM; AID 504411; HEK293T DAGLB membrane lysate, EnzChek fluorogenic substrate; in the data active means inhibition above about 34%
SKN-1 inh = C. elegans SKN-1 inhibition; C. elegans VP596 Pgst-4::GFP/RFP ratio, acrylamide-induced, 24 h; inhibition, % at 21.8 µM; 360,000 compounds, 0.49% hits;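 active means interference check ratio from 0.5 to 1.5 plus GFP to RFP signal ratio inhibition reaching or exceeding a fixed threshold, cut at about 30% in these data, passing the limit was not always enough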
MT1-MMP act inh = MT1-MMP (human) activation inhibition. AID 651647. P50281. HT1080 RFP-PRO-GFP cells, GFP/RFP ratio fluorescence, overnight; percent of plate control window, DMSO zero. 360,000 compounds, 0.061% hits. GFP/RFP ratio change, % at 20 µM;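 active means GFP/RFP ratio change of at least 30% with cell ATP level not reduced by more than half and red fluorescence within 50% of control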
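Read-out: GFP/RFP fluorescence ratio; Test system: RFP-PRO-GFP reporter HT1080 cells; Compound dosing: single-point 20 µM compound, 1% DMSO; Times: overnight compound exposure at 37 °C.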
PolyA inh = inhibitors of polyadenylation in S. cerevisiae. 300,000 compounds, 0.02% hits. S. cerevisiae SKY197-pL101 polyadenylation reporter, beta-gal luminescence; efflux-impaired pdr1/pdr3 knockout yeast; score 100 = 6 SD above DMSO. AID 1875. activity score, % at 12 µM;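 active means lowest replicate activity score at least 50, where 100 means six control SD above control mean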;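 further: yeast exposed to compound for 9 h at 30 °C; higher score means more reporter readthrough which indicates perturbed polyadenylation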
Tn7 DDE FP = DD(E)-Tn7 binding inhibition, primary FP screen; P02675; FP displacement of FITC-Tn7 peptide from fibrin DD(E); 0% = median of compound wells per plate; inhibition, % at 8.3 µM; 370,000 compounds, 0.13% hits;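 active means inhibition above the mean of compounds falling within the control limits plus 3 SD of them, cut at about 14% in these data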
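Measure: % inhibition scaled between sample-field median and high-control FP; Test system: human fibrin DD(E); Quantity: 2 µM final DD(E) protein; Doses: one dose, 8.3 µM nominal; Schedule: compound with protein 10 min, then 3 h after probe, room temperature; Detection: fluorescence polarization; Medium: Tris buffer with calcium and detergent, pH 7.8.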
Tn6 DDE ctr = counter-screen for inhibitors of Tn6 peptide binding to fibrin DD(E). shares compounds with DDE Tn6 FP inh. TRITC-Tn6 fluorescence polarization displacement; 0% = median of compound wells, not DMSO. inhibition, % at 8.3 µM. 680 compounds, 2% hits. AID 720621;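 active means inhibition above the mean of test compounds lying between the control limits plus 3 SD of those, cut at about 14% in these data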
Tn6 DDE conf = DD(E)-Tn6 binding inhibition, FP confirmation | inhibition, % at 8.3 µM | 680 compounds, 10% hits | FP displacement of TRITC-Tn6 peptide from DD(E); 0% = per-plate median of test wells | shares compounds with DDE Tn6 FP inh;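 active means inhibition above the mean of compounds lying within the control limits plus 3 SD, cut at about 16% in these data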
Numbers stand for hits; – = inactive; · = not tested or not shown.

SMILES	DDE Tn6 FP inh	DAGLB inhibitor	SKN-1 inh	MT1-MMP act inh	PolyA inh	Tn7 DDE FP	Tn6 DDE ctr	Tn6 DDE conf
COc1ccc(-c2nnc3c4ccccc4c(C)nn23)cc1S(=O)(=O)N1CCN(CCO)CC1	23	–	–	–	–	–	–	–
Cn1c(=O)[nH]c(=O)c2c1nc(NCCCn1ccnc1)n2Cc1ccc(F)cc1	15	–	–	–	–	–	–	–
c1cc(CNc2ccc3c(c2)OCO3)ccn1	16	–	37	–	–	–	–	–
O=C(Nc1ccc(Cl)cn1)C1CCN(c2ncnc3c2nc2n3CCCCC2)CC1	17	–	–	–	–	–	–	–
COc1cccc(-c2ccc(CC[C@H]3O[C@H]4CC[C@@H](CO)O[C@H]4C[C@H]3NC(=O)c3cnccn3)cc2)c1	–	·	·	·	·	–	·	·
CN(C)c1ccc(/C=C/C=C2/SC(=S)N(c3ccccc3)C2=O)cc1	31.0	–	–	–	–	–	–	58.8
Cc1ccc(-c2nnn(CC(=O)Nc3ccc(S(=O)(=O)N4CCC(C)CC4)cc3)n2)cc1	–	–	–	–	–	–	·	·
Nc1[nH]c(C(=O)c2ccc(Br)cc2)c(-c2ccc(Br)cc2)c1C(=O)N1CCCCC1	–	·	·	·	·	–	·	·
Cn1c(=O)c(C(=O)NNC(=O)c2ccccc2Br)c(O)c2ccccc21	–	–	–	–	–	–	·	·
COc1cccc(OCC(=O)Nc2ccccc2NC(C)=O)c1	17	–	–	–	–	–	–	–
Cn1c(SC2CCCC2)nnc1-c1ccco1	–	·	·	·	·	–	·	·
CC(=O)Nc1nc2c(s1)CCc1ccccc1-2	–	–	–	–	–	–	·	·
COc1cccc(NC(=O)CN2C(=O)NC3(CCCCCC3)C2=O)c1	15.3	–	–	–	·	–	–	–
C=CCN(CC#Cc1ccc(C)cc1)Cc1ccc(OC)cc1OC	–	·	·	·	·	–	·	·
Cc1occc1-c1nnc(SCC(=O)NCc2ccc(Cl)cc2)n1-c1ccccc1	–	·	·	·	·	–	·	·
Cc1cc(Cl)ccc1C(=O)C1CCCN(C(=O)c2cccnc2C)C1 (centres undefined)	–	–	–	–	–	–	·	·
Nn1c(SCC(=O)Nc2ccccc2-c2ccccc2)nnc1-c1cc(-c2ccccc2)n[nH]1	–	·	·	·	·	–	·	·
Cc1cc(C)cc(NC(=S)N2CCN(S(C)(=O)=O)CC2)c1	16	–	–	–	–	–	–	–
O=C(COC(=O)CCCCCN=C1NS(=O)(=O)c2ccccc21)Nc1ccc(Cl)c(Cl)c1	29	–	–	–	–	–	–	–
COc1ccc(/C=C\C(=O)NCc2ccc3c(c2)cc(C)n3C)cc1OC	30	–	–	–	–	–	–	–
CN(C)C(=O)C[C@H]1CC[C@H]2[C@H](COc3ccc(NC(=O)C4CC4)cc3C(=O)N2C)O1	–	·	·	·	·	–	·	·
COCCNC(=O)Cn1c(=O)n(Cc2ccc(C(=O)NCCc3ccc(OC)c(OC)c3)cc2)c(=O)c2ccccc21	16.9	–	–	–	–	–	–	–
C/C(=N\NC(=O)COc1cccc(Cl)c1)c1ccc2c(c1)OCCO2	–	–	–	–	–	–	·	·
Cc1c(C(=O)N/N=C/c2ccccc2Cl)[nH][nH]c1=O	–	·	·	·	·	–	·	·
O=C(CCN1CCOCC1)N1CCCC(Nc2ccc(F)cc2)C1 (centres undefined)	15	–	–	–	–	–	–	–
SMILES	DDE Tn6 FP inh	DAGLB inhibitor	SKN-1 inh	MT1-MMP act inh	PolyA inh	Tn7 DDE FP	Tn6 DDE ctr	Tn6 DDE conf
COC(=O)[C@]12C[C@H](CC(=O)NCCCCc3ccccc3)C(=O)N(Cc3ccc(Cl)cc3Cl)C1=C[C@H](C1CCCC1)O[C@@H]2C	–	·	·	·	·	–	·	·
CCCc1cc(=O)[nH]c(SCC(=O)Nc2ccc(C)c(S(=O)(=O)N3CCCCC3)c2)n1	–	–	–	–	·	–	·	·
COC(=O)[C@H](C(C)C)N1CCc2nnn(CC3CCCCC3)c2-c2cc(F)ccc2S1(=O)=O	–	·	·	·	·	–	·	·
CCN(CC)CCN(C(=O)CCOc1ccccc1)c1nc2ccc(F)cc2s1	16	–	–	–	–	–	–	–
COc1cccc(C(=O)NCc2ccc3c(c2)cc(C)n3C)c1	22	–	–	–	–	–	–	–
COc1ccc(C(CNC(=O)C(=O)NC2CCCCC2)N2CCN(C)CC2)cc1 (centres undefined)	16	–	–	–	–	–	–	–
CC(=O)CC[C@@H]1CC[C@]2(CCCN(C(=O)C3CCCCC3)C2)O1	–	·	·	·	·	–	·	·
COc1cccc(NC(=O)CN(C)C(=O)CN2C(=O)NC3(CCCC3)C2=O)c1	–	–	–	–	–	–	·	·
CC(=O)Nc1ccc(/C=C/c2ccc3cccc([N+](=O)[O-])c3n2)cc1	18	–	–	–	–	–	–	–
CCOc1ccc2noc3c2c1C(=O)c1ccccc1-3	41.1	–	–	–	–	–	53.3	–
CC(=O)NC(Cc1ccccc1)C(=O)N1CCN(C(=O)c2cccs2)CC1 (centres undefined)	17.0	–	–	–	–	–	–	–
C[C@@H]1CN([C@H](C)CO)C(=O)c2cc(NC(=O)Nc3ccc(C(F)(F)F)cc3)ccc2O[C@H]1CN(C)S(=O)(=O)c1ccccc1	48.4	–	–	–	·	–	14.4	–
COc1cccc(OC)c1C(=O)NC(=S)Nc1cc(-c2nc3ccccc3[nH]2)ccc1Cl	55	–	–	–	–	–	–	–
CC(=O)Oc1cccc2c1C(=O)c1c(OC(C)=O)cc(C(=O)O)cc1C2=O	16	–	–	–	–	–	–	–
CC(=O)N1CCCN(C(=O)CN2C(=O)CC(C)(C)S(=O)(=O)c3ccccc32)CC1	–	·	·	·	·	–	·	·
Cc1ccc(CNC(=O)c2ccc(S(=O)(=O)N3CCCC3)cc2)cc1	–	–	–	–	·	–	·	·
CN1CCS/C1=C/C=C1/SC(=S)N(Cc2ccccc2)C1=O	38	–	–	–	–	–	–	16
CC(=O)c1ccc(NC(=O)C2CC(=O)N(Cc3ccccc3)C2)cc1 (centres undefined)	16	–	–	–	–	–	–	–
O=C(Nc1nc2c(F)c(F)c(F)cc2s1)c1ccco1	–	–	–	–	–	–	·	·
c1ccc(-c2cnc(-c3ccccn3)nn2)cc1	–	–	–	–	–	–	·	·
COC(=O)[C@@H]1[C@H](O[Si](C)(C)C(C)(C)C)[C@H]2O[C@H]2C[C@H]1S(=O)(=O)c1ccccc1	–	·	·	·	·	–	·	·
COc1ccc(C(=O)NCc2ccc3c(c2)cc(C)n3C)cc1OC	37	–	–	–	–	–	–	–
COc1ccc(C(=O)OCCCN(C)C2CN(Cc3cn(Cc4ccccc4F)nn3)S(=O)(=O)C2)cc1OC (centres undefined)	–	·	·	·	·	–	·	·
CC(C)(C)C(=O)Nc1ccc(S(=O)(=O)N2CCC(c3nc4ccccc4[nH]3)CC2)cc1	18.3	–	–	–	–	–	–	–
